For data set [1], the system named is SW620-5FU-R and LS411N-5FU-R cells. Briefly: Cell surface DR4 and DR5 expression by flow cytometry. Format: cell-based, human. Conditions: 2 days. The method in brief:
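Cells were plated at 1×10^5 per well and exposed to 0, 20 or 50 nM test compound. They were then stained with anti-DR4 (TRAIL-R1) or anti-DR5 (TRAIL-R2) antibodies and analysed by flow cytometry.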

Another data set concerns SW620 and SW480 cells. The data set can be described thus: ChIP analysis of the FAS promoter region. The settings on record: 2 days. Format: cell-based, human. A digest of the protocol: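 Cells (SW620 given 50 nM test compound for H3K9me3 and RNA Pol II; SW480 and SW620 for H3K9ac) treated 2 days. ChIP followed the kit manufacturer's protocol with anti-H3K9me3, anti-H3K9ac or anti-RNA Pol II, and IgG as the negative control. The FAS promoter ChIP 1 region was read by semi-quantitative PCR and by real-time PCR, against 2 ng genomic DNA set at 1.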

Data set [2] concerns LS411N-5FU-R and SW620-5FU-R cells. The data set can be described thus: Sensitization to Drozitumab-induced apoptosis. It is filed as cell-based, human. The settings on record: verticillin A 20 nM, Drozitumab 500 ng/ml, 24h. A digest of the protocol: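 Cells were given test compound (20 nM), drozitumab (500 ng/ml) or both for 24 h. Floating and adherent cells were pooled and stained with Annexin V and PI, then read by flow cytometry. % apoptotic death = % Annexin V⁺PI⁺ of treated minus untreated control (mean, SD).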

The test system is the same in data set [3]. Briefly: Sensitization to FasL-induced apoptosis. It is filed as cell-based, human. The settings on record: sublethal doses plus FasL, 24h.
Data set [4] deals with LS411N and SW620 cells. Briefly: BNIP3 promoter DNA methylation by methylation specific-PCR. It is filed as cell-based, human. The settings on record: 3 days. The method in brief: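 Cells were exposed to test compound at several concentrations for 3 days. Methylation status of the BNIP3 promoter CpG island was then assessed by methylation-specific PCR, with separate primers for the unmethylated and methylated forms.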

Data set [5] concerns LS411N-5FU-R and SW620-5FU-R cells. Briefly: Fas expression. Format: cell-based, human. Conditions: 20 nM, 2 days. The method in brief: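 Cells were cultured with or without 20 nM test compound for 2 days. Surface Fas was measured by flow cytometry with a Fas-specific mAb against an IgG isotype control, quantified as MFI (mean, SD). Fas mRNA in SW620-5FU-R was measured by real-time RT-PCR.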

A short description of data set [6]: Mouse serum liver enzyme profiles. It is filed as in vivo. The settings on record: at the efficacious dose (1 mg/kg i.v.); preliminary assays.
In a further data set the target is DNMT3a (Homo sapiens, UniProt Q9Y6K1). Briefly: DNMT enzymatic activity in vitro. It is filed as biochemical. The settings on record: recombinant DNMT3a; 10-dose, 3-fold serial dilutions starting at 10 μM. A digest of the protocol: (§1)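 Recombinant human enzyme with ³H-S-adenosylmethionine as substrate. Test compound was run at 10 doses, 3-fold serial dilution from 10 μM. […] Activity was plotted against concentration and IC50 fitted by curve regression. Three independent assays used three compound lots.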

Data set [7] deals with LS411N and SW620 cells. Briefly: Global H3K9 methylation by Western blot of histone acidic extracts. Format: cell-based, human. Conditions: 2 days. A digest of the protocol:
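Cells were exposed to test compound at several concentrations for 2 days. Lysis buffer was 20 mM Tris-HCl pH 8, 150 mM NaCl, 5 mM EDTA, 0.5% NP-40 with protease inhibitors, for 30 min. After centrifugation the pellet went into 0.1M HCl on ice for 30 min. The acid extract was neutralised with Tris-HCl pH 9.0, blotted for H3K9me2/H3K9me3, and reprobed for total H3 as normaliser.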

Another data set addresses DNMT3b (Homo sapiens, UniProt Q9UBC3). Briefly: DNMT enzymatic activity in vitro. The settings on record: recombinant DNMT3b; 10-dose, 3-fold serial dilutions starting at 10 μM. It is filed as biochemical. The method in brief:
as §1

For data set [8], the system named is metastatic human CRC cells. The data set can be described thus: Cell growth / viability. It is filed as cell-based.
For the next data set, the target named is DNMT1 (Homo sapiens, UniProt P26358). The data set can be described thus: DNMT enzymatic activity in vitro. It is filed as biochemical. The settings on record: recombinant DNMT1; 10-dose, 3-fold serial dilutions starting at 10 μM. A digest of the protocol:
as §1

Results on three compounds are retold here after paper PMC4530033 (Journal of immunology (Baltimore, Md. : 1950), 2015).

DNMT1, sequence (P26358 whole entry, species assumed): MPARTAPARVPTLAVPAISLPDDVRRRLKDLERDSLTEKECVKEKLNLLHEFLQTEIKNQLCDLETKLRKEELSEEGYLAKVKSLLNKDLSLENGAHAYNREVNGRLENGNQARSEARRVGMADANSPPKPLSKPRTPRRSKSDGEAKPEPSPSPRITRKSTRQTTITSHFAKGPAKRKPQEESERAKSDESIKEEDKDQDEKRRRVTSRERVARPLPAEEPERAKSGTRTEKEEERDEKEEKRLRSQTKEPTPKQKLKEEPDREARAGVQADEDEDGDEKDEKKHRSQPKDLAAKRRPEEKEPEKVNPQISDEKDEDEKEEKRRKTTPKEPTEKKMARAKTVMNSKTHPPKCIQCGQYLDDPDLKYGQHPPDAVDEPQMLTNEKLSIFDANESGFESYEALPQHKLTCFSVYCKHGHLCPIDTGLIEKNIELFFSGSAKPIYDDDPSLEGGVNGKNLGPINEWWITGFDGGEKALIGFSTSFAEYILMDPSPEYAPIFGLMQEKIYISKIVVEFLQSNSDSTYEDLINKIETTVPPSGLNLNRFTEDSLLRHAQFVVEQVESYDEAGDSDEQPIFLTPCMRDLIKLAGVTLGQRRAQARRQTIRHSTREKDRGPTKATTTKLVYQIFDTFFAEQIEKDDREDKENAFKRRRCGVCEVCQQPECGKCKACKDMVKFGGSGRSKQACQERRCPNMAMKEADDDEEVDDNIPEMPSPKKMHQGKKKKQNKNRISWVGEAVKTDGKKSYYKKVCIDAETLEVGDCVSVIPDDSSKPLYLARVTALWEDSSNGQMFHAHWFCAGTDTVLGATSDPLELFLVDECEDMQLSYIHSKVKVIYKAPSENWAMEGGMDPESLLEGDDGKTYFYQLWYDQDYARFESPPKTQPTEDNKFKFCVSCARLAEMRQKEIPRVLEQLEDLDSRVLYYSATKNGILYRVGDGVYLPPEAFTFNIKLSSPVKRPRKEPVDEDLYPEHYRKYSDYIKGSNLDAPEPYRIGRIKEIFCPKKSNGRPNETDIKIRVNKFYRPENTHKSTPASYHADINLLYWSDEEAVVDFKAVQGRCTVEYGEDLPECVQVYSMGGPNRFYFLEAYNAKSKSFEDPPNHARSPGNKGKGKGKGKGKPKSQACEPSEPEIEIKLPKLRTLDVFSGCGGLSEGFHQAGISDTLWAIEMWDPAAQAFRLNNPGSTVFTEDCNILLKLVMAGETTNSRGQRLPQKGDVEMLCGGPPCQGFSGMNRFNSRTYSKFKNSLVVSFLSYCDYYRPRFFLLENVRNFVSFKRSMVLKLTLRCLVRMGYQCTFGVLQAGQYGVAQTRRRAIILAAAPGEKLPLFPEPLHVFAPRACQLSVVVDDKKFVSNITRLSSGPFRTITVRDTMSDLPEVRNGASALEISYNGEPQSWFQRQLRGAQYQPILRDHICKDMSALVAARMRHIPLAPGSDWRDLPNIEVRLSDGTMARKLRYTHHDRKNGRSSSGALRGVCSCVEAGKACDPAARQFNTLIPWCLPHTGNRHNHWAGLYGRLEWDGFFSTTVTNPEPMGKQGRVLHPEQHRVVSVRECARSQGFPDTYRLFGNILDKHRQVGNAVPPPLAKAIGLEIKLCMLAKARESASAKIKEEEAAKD
DNMT3a, sequence (Q9Y6K1 whole entry, looked up, species assumed): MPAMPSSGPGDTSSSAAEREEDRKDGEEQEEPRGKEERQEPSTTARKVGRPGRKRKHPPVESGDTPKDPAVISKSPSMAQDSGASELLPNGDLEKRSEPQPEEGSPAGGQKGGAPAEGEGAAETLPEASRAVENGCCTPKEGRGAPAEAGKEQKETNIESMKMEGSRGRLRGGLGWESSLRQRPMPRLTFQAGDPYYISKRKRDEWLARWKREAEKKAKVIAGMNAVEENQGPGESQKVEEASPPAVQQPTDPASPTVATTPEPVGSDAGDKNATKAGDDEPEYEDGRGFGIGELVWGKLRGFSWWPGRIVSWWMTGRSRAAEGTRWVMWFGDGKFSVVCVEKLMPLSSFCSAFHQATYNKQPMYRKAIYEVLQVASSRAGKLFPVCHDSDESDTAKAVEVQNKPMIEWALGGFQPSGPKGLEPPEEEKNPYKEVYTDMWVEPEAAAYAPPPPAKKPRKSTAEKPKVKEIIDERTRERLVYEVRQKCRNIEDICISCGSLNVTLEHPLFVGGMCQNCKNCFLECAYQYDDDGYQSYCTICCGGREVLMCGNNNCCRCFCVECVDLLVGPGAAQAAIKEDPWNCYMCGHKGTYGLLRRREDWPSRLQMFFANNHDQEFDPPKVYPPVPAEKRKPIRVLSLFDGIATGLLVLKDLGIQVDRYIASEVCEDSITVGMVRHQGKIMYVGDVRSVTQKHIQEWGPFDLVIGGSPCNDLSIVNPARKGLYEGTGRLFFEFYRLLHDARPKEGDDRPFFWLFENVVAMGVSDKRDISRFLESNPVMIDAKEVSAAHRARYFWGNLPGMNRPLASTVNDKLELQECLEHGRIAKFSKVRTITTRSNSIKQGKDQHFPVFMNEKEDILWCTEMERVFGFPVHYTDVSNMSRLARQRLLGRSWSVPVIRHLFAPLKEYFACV

Turning to `CN1C(=O)[C@]23SS[C@@]1(C)C(=O)N2[C@H]1Nc2ccccc2[C@@]1([C@@]12c4ccccc4N[C@@H]1N1C(=O)[C@@]4(C)SS[C@]1(C(=O)N4C)[C@H]2O)[C@@H]3O` [Verticillin A, verticillin A], in data set [1], the DR4 expression result was “did not alter” and the DR5 expression level result is on record as “increased”. For the same compound, the “H3K9ac level in the FAS promoter region” value in the data set on SW620 and SW480 cells (SW480 cells) is “dramatically increased”. In the data set on SW620 and SW480 cells (SW620 cells, 50 nM), the “H3K9me3 level in the FAS promoter region” value was “decreased” and the “RNA Pol II level in the FAS promoter region” value is “did not identify an increase”. The “H3K9ac level in the FAS promoter region” value in the data set with SW620 and SW480 cells (SW620 cells, increase) was “at a low degree”. Moreover, the “cell sensitivity to Drozitumab” value in data set [2] is given as “significantly increased”. In addition, in data set [3], the “sensitization of tumor cells to FasL-induced apoptosis” value is “significantly greater efficacy than either decitabine or vorinostat”. The “DNA demethylation of the BNIP3 promoter region” value with LS411N and SW620 cells [4] is on record as “did not result in DNA demethylation”. Moreover, the “cell surface Fas receptor level” value in [5] (LS411N-5FU-R and SW620-5FU-R cells, flow cytometry) was “significantly increased”. For the same compound, the “Fas mRNA level” value in data set [5] (SW620-5FU-R cells, real time RT-PCR) was “significantly increased”. Further, the liver toxicity entry in data set [6] is listed as “minimal liver toxicity”. Also, the “effect on DNMT3a enzymatic activity” value at DNMT3a is reported as “no inhibitory effect”. Moreover, the “H3K9me2 and H3K9me3 levels” value in the data set with LS411N and SW620 cells [7] is listed as “diminished”. For the same compound, the “effect on DNMT3b enzymatic activity” value at DNMT3b is listed as “no inhibitory effect”. Moreover, the “sensitivity of 5-FU-resistant human CRC cells to verticillin A” value in [8] (5-FU-resistant cells versus parent cell lines (Fig. S2B)) is listed as “as sensitive to verticillin A as the parent cell lines”. Besides, the “dose effective in suppression of metastatic human CRC cell growth” value in data set [8] (relatively high dose) was 100 nM. Further, at DNMT1, the “effect on DNMT1 enzymatic activity” value is “no inhibitory effect”.
In the case of `Nc1ncn([C@H]2C[C@H](O)[C@@H](CO)O2)c(=O)n1` [decitabine], in data set [3], the “sensitization of tumor cells to FasL-induced apoptosis” value is reported as “to a small degree”.
On the same count and under the same terms, in the case of `O=C(CCCCCCC(=O)Nc1ccccc1)NO` [vorinostat] it was “to a small degree”.
